Reference: ChEMBL document CHEMBL1139027, “Design and synthesis of potent and subtype-selective PPARalpha agonists” (Bioorg Med Chem Lett, 2006)

How the values were obtained:
[1] = biological target: T1, Peroxisome proliferator-activated receptor delta (Homo sapiens, UniProt Q03181); experiment: Transactivation by human PPAR delta in COS1 cells; format: functional, cell-based, COS-1
T1 sequence (Q03181 whole entry): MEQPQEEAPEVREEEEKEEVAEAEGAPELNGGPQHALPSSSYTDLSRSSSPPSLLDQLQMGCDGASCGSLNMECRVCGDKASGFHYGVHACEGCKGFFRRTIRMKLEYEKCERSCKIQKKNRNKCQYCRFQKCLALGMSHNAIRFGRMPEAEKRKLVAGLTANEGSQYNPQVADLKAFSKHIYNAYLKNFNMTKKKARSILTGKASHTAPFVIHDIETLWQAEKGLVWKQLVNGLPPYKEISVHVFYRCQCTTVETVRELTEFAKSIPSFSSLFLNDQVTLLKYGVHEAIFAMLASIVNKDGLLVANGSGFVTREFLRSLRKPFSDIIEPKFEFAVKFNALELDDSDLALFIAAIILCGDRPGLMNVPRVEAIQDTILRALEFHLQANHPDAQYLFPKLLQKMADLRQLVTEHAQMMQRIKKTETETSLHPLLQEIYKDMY

[2] = biological target: T2, Peroxisome proliferator-activated receptor alpha (Homo sapiens, UniProt Q07869); experiment: Binding affinity to human PPAR alpha
T2 sequence (Q07869 whole entry): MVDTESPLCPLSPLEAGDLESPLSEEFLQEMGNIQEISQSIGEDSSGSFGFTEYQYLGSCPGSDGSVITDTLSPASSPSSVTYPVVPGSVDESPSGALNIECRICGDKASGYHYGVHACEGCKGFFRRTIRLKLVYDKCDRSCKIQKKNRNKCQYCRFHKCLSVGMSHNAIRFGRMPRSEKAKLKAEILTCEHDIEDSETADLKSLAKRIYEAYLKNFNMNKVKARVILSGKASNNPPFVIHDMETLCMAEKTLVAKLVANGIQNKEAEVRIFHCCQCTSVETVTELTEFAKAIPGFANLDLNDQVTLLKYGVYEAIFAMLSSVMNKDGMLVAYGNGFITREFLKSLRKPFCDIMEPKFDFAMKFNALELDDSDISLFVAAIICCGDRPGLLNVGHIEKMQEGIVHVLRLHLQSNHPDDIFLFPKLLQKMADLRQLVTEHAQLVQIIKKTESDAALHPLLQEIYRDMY

[3] = biological target: T1, Peroxisome proliferator-activated receptor delta; experiment: Binding affinity to human PPAR delta
[4] = biological target: T2, Peroxisome proliferator-activated receptor alpha; experiment: Transactivation by human PPAR alpha in COS1 cells; format: functional, cell-based, COS-1
[5] = biological target: T3, Peroxisome proliferator-activated receptor gamma (Homo sapiens, UniProt P37231); format: functional, cell-based, COS-1
T3 sequence (P37231 whole entry): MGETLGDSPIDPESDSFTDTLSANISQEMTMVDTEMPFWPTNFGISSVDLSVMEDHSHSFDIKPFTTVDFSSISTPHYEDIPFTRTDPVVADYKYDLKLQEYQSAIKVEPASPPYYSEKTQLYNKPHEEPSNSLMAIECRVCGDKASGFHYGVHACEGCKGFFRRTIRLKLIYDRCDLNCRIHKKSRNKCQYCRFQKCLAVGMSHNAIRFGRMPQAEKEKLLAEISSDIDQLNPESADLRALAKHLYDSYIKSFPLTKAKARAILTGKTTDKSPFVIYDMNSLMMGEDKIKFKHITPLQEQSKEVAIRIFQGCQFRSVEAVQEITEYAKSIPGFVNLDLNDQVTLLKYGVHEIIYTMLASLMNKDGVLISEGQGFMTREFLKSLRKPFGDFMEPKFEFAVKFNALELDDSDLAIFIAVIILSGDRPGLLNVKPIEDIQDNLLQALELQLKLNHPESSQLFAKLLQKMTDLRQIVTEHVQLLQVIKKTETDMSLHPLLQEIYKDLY

[6] = biological target: T3, Peroxisome proliferator-activated receptor gamma
Cytochrome P450 2C9 = Cytochrome P450 2C9 (Homo sapiens, UniProt P11712)
Chain of Cytochrome P450 2C9 (P11712 whole entry): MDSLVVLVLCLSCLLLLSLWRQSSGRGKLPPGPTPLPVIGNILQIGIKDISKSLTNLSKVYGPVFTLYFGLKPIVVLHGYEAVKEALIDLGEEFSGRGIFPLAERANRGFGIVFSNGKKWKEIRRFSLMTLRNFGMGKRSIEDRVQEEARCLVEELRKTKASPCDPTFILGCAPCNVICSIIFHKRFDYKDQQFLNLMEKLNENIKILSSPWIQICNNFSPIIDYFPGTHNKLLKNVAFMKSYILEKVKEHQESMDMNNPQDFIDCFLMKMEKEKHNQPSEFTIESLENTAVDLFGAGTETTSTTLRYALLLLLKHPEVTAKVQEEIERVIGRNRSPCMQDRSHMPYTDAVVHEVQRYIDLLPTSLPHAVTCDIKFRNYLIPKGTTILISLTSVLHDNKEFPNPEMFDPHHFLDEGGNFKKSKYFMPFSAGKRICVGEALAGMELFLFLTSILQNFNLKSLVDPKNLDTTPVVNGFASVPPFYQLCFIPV

Canis familiaris [7] = experiment: Decrease in cholesterol level in Beagle dog at 4 mg/kg, po; format: functional, Canis lupus familiaris; design: scale not given: the % may be the effect or the level left
Summary of the method: (§1)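 Male beagle dogs (12–18 kg, n = 5) fed cholesterol-free chow ad libitum with free access to water. Compounds were suspended in 0.5% methylcellulose and gavaged daily for 14 days. Serum cholesterol is reported as a mean value, with final-day data compared against vehicle control.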

Syrian golden hamster [8] = experiment: Decrease in triglyceride level in Golden Syrian hamster at 100 mg/kg, po; format: functional, Mesocricetus auratus; design: scale not given: the % may be the effect or the level left
Summary of the method: (§2)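 Male Golden Syrian hamsters (120–150 g, n = 10) on normal rodent chow with free access to water. Sodium salts were given by oral gavage once daily for 9 days in 0.5% methylcellulose vehicle. Serum cholesterol and triglycerides were measured and reported as % change.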

Syrian golden hamster [9] = experiment: Decrease in cholesterol level in Golden Syrian hamster at 100 mg/kg, po; format: functional, Mesocricetus auratus; design: scale not given: the % may be the effect or the level left; summary of the method: as §2
Canis familiaris [10] = experiment: Decrease in cholesterol level in Beagle dog at 50 mg/kg, po; format: functional, Canis lupus familiaris; design: scale not given: the % may be the effect or the level left; summary of the method: as §1

CCCc1cc(Oc2ccc(F)cc2)ccc1OCCCOc1ccc(C2SC(=O)NC2=O)cc1 (centres undefined)
EC50 ([1]; cos-1): Not Active
EC50 [2]: Not Active
EC50 [3]: Not Active
EC50 ([4]; cos-1): Not Active

O=C(O)C(Cc1ccc(OCCCOc2ccc(Oc3ccc(F)cc3)cc2Cl)cc1)C1CCC1 (centres undefined)
EC50 ([5]; cos-1): Not Active
IC50 [2]: 116 nM
IC50 ([3]; read-out: IC50): 1350 nM
EC50 ([4]; read-out: EC50): 15 nM
IC50 [6]: Not Active

CC(C)(Oc1ccc(OCCOc2ccc(Oc3ccc(F)cc3)cc2Cl)cc1)C(=O)O
EC50 ([5]; cos-1): Not Active
EC50 ([1]; cos-1): Not Active
EC50 ([2]; read-out: EC50): 87 nM
EC50 [3]: Not Active
EC50 ([4]; read-out: EC50): 62 nM
EC50 [6]: Not Active

CC[C@@](C)(Oc1ccc(OCCCOc2ccc(Oc3ccc(F)cc3)cc2Cl)cc1)C(=O)O
EC50 ([5]; read-out: EC50): > 3000 nM
IC50 [2]: 101 nM
IC50 ([3]; read-out: IC50): 2410 nM
EC50 ([4]; read-out: EC50): 20 nM
IC50 [6]: Not Active

CCC(Cc1ccc(OCCCOc2ccc(Oc3ccc(F)cc3)cc2Cl)cc1)C(=O)O (centres undefined)
IC50 [2]: 156 nM
IC50 ([3]; read-out: IC50): 1170 nM
IC50 [6]: Not Active

CC(C)(Oc1cccc(OCCCOc2ccc(Oc3ccc(F)cc3)cc2Cl)c1)C(=O)O
EC50 ([2]; read-out: EC50): 36 nM
EC50 ([4]; read-out: EC50): 21 nM
EC50 [6]: Not Active

CCCc1cc(Oc2ccc(F)cc2)ccc1OCCCOc1ccc(OC(C)(C)C(=O)O)cc1
EC50 ([1]; read-out: EC50): 55 nM
EC50 ([2]; read-out: EC50): 110 nM
EC50 ([3]; read-out: EC50): 106 nM
EC50 ([4]; read-out: EC50): 51 nM

CCCC(Cc1ccc(OCCCOc2ccc(Oc3ccc(F)cc3)cc2Cl)cc1)C(=O)O (centres undefined)
IC50 [2]: 130 nM
IC50 ([3]; read-out: IC50): 1130 nM
EC50 ([4]; read-out: EC50): 454 nM
IC50 [6]: Not Active

O=C(O)CCc1ccc(OCCCOc2ccc(Oc3ccc(F)cc3)cc2Cl)cc1
IC50 [2]: 675 nM
IC50 ([3]; read-out: IC50): > 50 nM

CC(C)(Oc1ccc(OCCCCOc2ccc(Oc3ccc(F)cc3)cc2Cl)cc1)C(=O)O
EC50 ([1]; read-out: EC50): 284 nM
EC50 ([2]; read-out: EC50): 66 nM
EC50 ([3]; read-out: EC50): 545 nM
EC50 ([4]; read-out: EC50): 35 nM

CC[C@@](C)(Cc1ccc(OCCCOc2ccc(CC(F)(F)F)cc2Cl)cc1)C(=O)O
EC50 ([5]; cos-1): Not Active
IC50 (Cytochrome P450 2C9): < 50 nM
IC50 [2]: < 1 nM
IC50 ([3]; read-out: IC50): > 70000 nM
EC50 ([4]; read-out: EC50): < 1 nM
IC50 ([6]; read-out: IC50): > 6000 nM

CC(C)(Oc1ccccc1OCCCOc1ccc(Oc2ccc(F)cc2)cc1Cl)C(=O)O
EC50 [2]: Not Active
EC50 [3]: Not Active
EC50 [6]: Not Active

CCC(C)(Oc1ccc(OCCCOc2ccc(Oc3ccc(F)cc3)cc2Cl)cc1)C(=O)O (centres undefined)
EC50 ([5]; cos-1): Not Active
IC50 [2]: 5 nM
IC50 [3]: Not Active
EC50 ([4]; read-out: EC50): 2.5 nM
IC50 ([6]; read-out: IC50): 1240 nM

CC[C@@](C)(Cc1ccc(OCCCOc2ccc3c(C(F)(F)F)cc(=O)oc3c2C)cc1)C(=O)O
IC50 [2]: 49 nM
IC50 ([3]; read-out: IC50): 134 nM
EC50 ([4]; read-out: EC50): 10 nM
IC50 [6]: Not Active

CC[C@@](C)(Oc1ccc(OCCCOc2ccc3c(C(F)(F)F)cc(=O)oc3c2Cl)cc1)C(=O)O
IC50 [2]: 157 nM
IC50 ([3]; read-out: IC50): 3270 nM
IC50 [6]: Not Active

CC[C@](C)(Oc1ccc(OCCCOc2ccc(Oc3ccc(F)cc3)cc2Cl)cc1)C(=O)O
EC50 ([5]; cos-1): Not Active
IC50 [2]: 6 nM
IC50 ([3]; read-out: IC50): 1090 nM
EC50 ([4]; read-out: EC50): 3 nM
IC50 [6]: Not Active

CC[C@@](C)(Cc1ccc(OCCCOc2ccc3c(C)cc(O)nc3c2)cc1)C(=O)O
IC50 [2]: 6090 nM
IC50 [3]: Not Active
IC50 [6]: Not Active

CC(Cc1ccc(OCCCOc2ccc(Oc3ccc(F)cc3)cc2Cl)cc1)C(=O)O (centres undefined)
IC50 [2]: 208 nM
IC50 ([3]; read-out: IC50): 4070 nM
IC50 [6]: Not Active

CCC(C)(C)C(=O)O[C@H]1C[C@@H](C)C=C2C=C[C@H](C)[C@H](CC[C@@H]3C[C@@H](O)CC(=O)O3)[C@H]21 [SIMVASTATIN]
Activity (Canis familiaris [7]): -19%

CC(C)OC(=O)C(C)(C)Oc1ccc(C(=O)c2ccc(Cl)cc2)cc1 [FENOFIBRATE]
Activity (Syrian golden hamster [8]): -30%
Activity (Syrian golden hamster [9]): -31%
Activity (Canis familiaris [10]): -18%

O=C(O)C(Cc1ccc(OCCCOc2ccc(Oc3ccc(F)cc3)cc2Cl)cc1)c1ccccc1 (centres undefined)
IC50 [2]: 262 nM
IC50 ([3]; read-out: IC50): 1340 nM
IC50 [6]: Not Active

CCC(CC)(Oc1ccc(OCCCOc2ccc(Oc3ccc(F)cc3)cc2Cl)cc1)C(=O)O
EC50 ([5]; cos-1): Not Active
IC50 [2]: 22 nM
IC50 [3]: Not Active
EC50 ([4]; read-out: EC50): 2.7 nM
IC50 [6]: Not Active

CCC1(CC)C=C(C(F)(F)F)c2cc(Cl)c(OCCCOc3ccc(O[C@](C)(CC)C(=O)O)cc3)cc2O1
IC50 [2]: 125 nM
IC50 [3]: Not Active
IC50 [6]: Not Active

CC[C@@](C)(Cc1ccc(OCCCOc2ccccc2Cl)cc1)C(=O)O
IC50 [2]: 42 nM
IC50 ([3]; read-out: IC50): 4630 nM
EC50 ([4]; read-out: EC50): 54.1 nM

CC(C)(Oc1ccc(OCCCOc2ccc(Oc3ccc(F)cc3)cc2Cl)cc1)C(=O)O
EC50 ([1]; read-out: EC50): > 3000 nM
IC50 [2]: 30 nM
IC50 ([3]; read-out: IC50): 2390 nM
EC50 ([4]; read-out: EC50): 20 nM
